From ChEMBL document CHEMBL4014281, “Design, synthesis and biological evaluation of gentiopicroside derivatives as potential antiviral inhibitors” (Eur J Med Chem, 2017)
Active and inactive are the calls of the source. The calls are words filed in the database; no cut-off is given here.

Tested on: MDCK
Test: Cytotoxicity against MDCK cells at 50 uM after 40 hrs by CellTiter-Glo assay
Assay type: cell-based, Canis lupus familiaris
Details: dog
Summary of the method: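 Uninfected MDCK cells grown overnight, then cultured 40 h in 1% FBS medium with test compound (50 μM in screen). Viability read by CellTiter-Glo luminescence. DMSO as negative control. Triplicate experiments, standard deviations shown.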

| SMILES | Activity |
| --- | --- |
| C=C[C@@H]1C2=CCOC(=O)C2=CO[C@H]1O[C@@H]1O[C@H](CO)[C@@H](N=[N+]=[N-])[C@H](O)[C@H]1O | Non-Toxic |
| C=C[C@@H]1C2=CCOC(=O)C2=CO[C@H]1O[C@@H]1O[C@H](CO)[C@H](F)[C@H](O)[C@H]1O | Non-Toxic |
| C=C[C@@H]1C2=CCOC(=O)C2=CO[C@H]1O[C@@H]1O[C@H](CSC)[C@@H](O)[C@H](O)[C@H]1O | Non-Toxic |
| C=C[C@@H]1C2=CCOC(=O)C2=CO[C@H]1O[C@@H]1O[C@H](CO)[C@H](N=[N+]=[N-])[C@H](O)[C@H]1O | Non-Toxic |
| C=C[C@@H]1C2=CCOC(=O)C2=CO[C@H]1O[C@@H]1O[C@H](CSC)[C@@H](OC(C)=O)[C@H](OC(C)=O)[C@H]1OC(C)=O | Non-Toxic |
| C=C[C@@H]1C2=CCOC(=O)C2=CO[C@H]1O[C@@H]1O[C@H](COC(=O)c2ccccc2)[C@@H](F)[C@H](OC(=O)c2ccccc2)[C@H]1OC(=O)c1ccccc1 | Non-Toxic |
| C=C[C@@H]1C2=CCOC(=O)C2=CO[C@H]1O[C@@H]1O[C@H](CSC(C)=O)[C@@H](OC(C)=O)[C@H](OC(C)=O)[C@H]1OC(C)=O | Non-Toxic |
| C=C[C@@H]1C2=CCOC(=O)C2=CO[C@H]1O[C@@H]1O[C@H](COC(c2ccccc2)(c2ccccc2)c2ccccc2)[C@@H](O)[C@H](O)[C@H]1O | Toxic |
| C=C[C@@H]1C2=CCOC(=O)C2=CO[C@H]1O[C@@H]1OC(COC(=O)c2ccccc2)=C[C@H](OC(=O)c2ccccc2)[C@H]1OC(=O)c1ccccc1 | Non-Toxic |
| C=C[C@@H]1C2=CCOC(=O)C2=CO[C@H]1O[C@@H]1O[C@H](CS)[C@@H](O)[C@H](O)[C@H]1O | Non-Toxic |
| C=C[C@@H]1C2=CCOC(=O)C2=CO[C@H]1O[C@@H]1O[C@H](COC(=O)c2ccccc2)[C@@H](OS(C)(=O)=O)[C@H](OC(=O)c2ccccc2)[C@H]1OC(=O)c1ccccc1 | Non-Toxic |

Tested on: Influenza A virus (A/WSN/1933(H1N1))
Test: Antiviral activity against Influenza A virus (A/WSN/1933(H1N1)) infected in MDCK cells assessed as reduction in virus-induced cytopathic effect at 50 uM by microscopic method
Assay type: functional, cell-based
Details: not given
Summary of the method: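 CPE in compound-treated infected MDCK wells was inspected directly by light microscopy, with DMSO-treated infected wells as comparator.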

| SMILES | Activity |
| --- | --- |
| C=C[C@@H]1C2=CCOC(=O)C2=CO[C@H]1O[C@@H]1O[C@H](COC(=O)c2ccccc2)[C@@H](OS(C)(=O)=O)[C@H](OC(=O)c2ccccc2)[C@H]1OC(=O)c1ccccc1 | Active |

Tested on: not listed separately
Test: Antiviral activity against Influenza A virus (A/WSN/1933(H1N1)) infected in MDCK cells assessed as reduction in virus-induced cytopathic effect after 40 hrs by CellTiter-Glo assay
Assay type: functional, cell-based
Details: not given
Summary of the method: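 MDCK cells were seeded and incubated overnight, then infected (MOI 0.1) in DMEM with 1% FBS, […] TPCK-trypsin and compound dose series at 1% final DMSO. Cell viability was read by CellTiter-Glo luminescence after 40 h. IC50 is the concentration giving 50% inhibition of viral replication; oseltamivir was the positive control.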

| SMILES | IC50 [µM] |
| --- | --- |
| C=C[C@@H]1C2=CCOC(=O)C2=CO[C@H]1O[C@@H]1O[C@H](CO)[C@H](F)[C@H](O)[C@H]1O | 45.2 |
| CCOC(=O)C1=C[C@@H](OC(CC)CC)[C@H](NC(C)=O)[C@@H](N)C1 [OSELTAMIVIR] | 33.6 |
| C=C[C@@H]1C2=CCOC(=O)C2=CO[C@H]1O[C@@H]1OC(COC(=O)c2ccccc2)=C[C@H](OC(=O)c2ccccc2)[C@H]1OC(=O)c1ccccc1 | 44 |
| C=C[C@@H]1C2=CCOC(=O)C2=CO[C@H]1O[C@@H]1O[C@H](COC(=O)c2ccccc2)[C@@H](OS(C)(=O)=O)[C@H](OC(=O)c2ccccc2)[C@H]1OC(=O)c1ccccc1 | 39.5 |

Tested on: Hepatitis C virus
Test: Antiviral activity against HCV pseudoparticle harboring HCV envelope protein E1 and E2 assessed as inhibition of pseudoparticle entry into human Huh7 cells at 5 uM measured after 3 days by Bright-Glo luciferase reporter gene assay relative to control
Assay type: functional, Hepacivirus hominis
Details: Huh-7, 72 h
Summary of the method: (§1)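 HCV pseudoparticle entry screen with each compound at 1 µM and 5 µM in 1% DMSO. DMSO-only wells set maximum entry (negative control); echinocystic acid served as the entry-blocking positive control.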

| SMILES | inhibition at 5 µM [%] |
| --- | --- |
| C=C[C@@H]1C2=CCOC(=O)C2=CO[C@H]1O[C@@H]1O[C@H](CO)[C@@H](N=[N+]=[N-])[C@H](O)[C@H]1O | 0.4 |
| C=C[C@@H]1C2=CCOC(=O)C2=CO[C@H]1O[C@@H]1O[C@H](CO)[C@H](F)[C@H](O)[C@H]1O | 13.3 |
| C=C[C@@H]1C2=CCOC(=O)C2=CO[C@H]1O[C@@H]1O[C@H](COC(=O)c2ccccc2)[C@H](SC(C)=O)[C@H](OC(=O)c2ccccc2)[C@H]1OC(=O)c1ccccc1 | 26.6 |
| C=C[C@@H]1C2=CCOC(=O)C2=CO[C@H]1O[C@@H]1O[C@H](CSC)[C@@H](O)[C@H](O)[C@H]1O | 21 |
| C=C[C@@H]1C2=CCOC(=O)C2=CO[C@H]1O[C@@H]1O[C@H](CO)[C@H](N=[N+]=[N-])[C@H](O)[C@H]1O | 23.3 |
| C=C[C@@H]1C2=CCOC(=O)C2=CO[C@H]1O[C@@H]1O[C@H](CSC(C)=O)[C@@H](OC(C)=O)[C@H](OC(C)=O)[C@H]1OC(C)=O | 21.7 |
| C=C[C@@H]1C2=CCOC(=O)C2=CO[C@H]1O[C@@H]1OC(COC(=O)c2ccccc2)=C[C@H](OC(=O)c2ccccc2)[C@H]1OC(=O)c1ccccc1 | 40.3 |
| C=C[C@@H]1C2=CCOC(=O)C2=CO[C@H]1O[C@@H]1O[C@H](CS)[C@@H](O)[C@H](O)[C@H]1O | 0.1 |
| C=C[C@@H]1C2=CCOC(=O)C2=CO[C@H]1O[C@@H]1O[C@H](COC(=O)c2ccccc2)[C@@H](OS(C)(=O)=O)[C@H](OC(=O)c2ccccc2)[C@H]1OC(=O)c1ccccc1 | 40.4 |

Tested on: Influenza A virus (A/WSN/1933(H1N1))
Test: Antiviral activity against Influenza A virus (A/WSN/1933(H1N1)) infected in MDCK cells assessed as reduction in virus-induced cytopathic effect at 50 uM after 40 hrs by CellTiter-Glo assay
Assay type: functional, cell-based
Details: not given
Summary of the method: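 Single-concentration screen: overnight-seeded MDCK cells were infected (MOI 0.1) in DMEM/1% FBS with […] TPCK-trypsin, compound at 1% final DMSO. CellTiter-Glo read-out after 40 h. Oseltamivir positive control; triplicate experiments, standard deviations shown.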

| SMILES | Activity |
| --- | --- |
| C=C[C@@H]1C2=CCOC(=O)C2=CO[C@H]1O[C@@H]1O[C@H](CO)[C@@H](N=[N+]=[N-])[C@H](O)[C@H]1O | Active |
| C=C[C@@H]1C2=CCOC(=O)C2=CO[C@H]1O[C@@H]1O[C@H](CO)[C@H](F)[C@H](O)[C@H]1O | Active |
| C=C[C@@H]1C2=CCOC(=O)C2=CO[C@H]1O[C@@H]1O[C@H](CSC)[C@@H](O)[C@H](O)[C@H]1O | Active |
| C=C[C@@H]1C2=CCOC(=O)C2=CO[C@H]1O[C@@H]1O[C@H](CO)[C@H](N=[N+]=[N-])[C@H](O)[C@H]1O | Active |
| C=C[C@@H]1C2=CCOC(=O)C2=CO[C@H]1O[C@@H]1O[C@H](CSC)[C@@H](OC(C)=O)[C@H](OC(C)=O)[C@H]1OC(C)=O | Active |
| C=C[C@@H]1C2=CCOC(=O)C2=CO[C@H]1O[C@@H]1O[C@H](COC(=O)c2ccccc2)[C@@H](F)[C@H](OC(=O)c2ccccc2)[C@H]1OC(=O)c1ccccc1 | Active |
| C=C[C@@H]1C2=CCOC(=O)C2=CO[C@H]1O[C@@H]1O[C@H](CSC(C)=O)[C@@H](OC(C)=O)[C@H](OC(C)=O)[C@H]1OC(C)=O | Active |
| C=C[C@@H]1C2=CCOC(=O)C2=CO[C@H]1O[C@@H]1OC(COC(=O)c2ccccc2)=C[C@H](OC(=O)c2ccccc2)[C@H]1OC(=O)c1ccccc1 | Active |
| C=C[C@@H]1C2=CCOC(=O)C2=CO[C@H]1O[C@@H]1O[C@H](CS)[C@@H](O)[C@H](O)[C@H]1O | Active |
| C=C[C@@H]1C2=CCOC(=O)C2=CO[C@H]1O[C@@H]1O[C@H](COC(=O)c2ccccc2)[C@@H](OS(C)(=O)=O)[C@H](OC(=O)c2ccccc2)[C@H]1OC(=O)c1ccccc1 | Active |

Tested on: Hepatitis C virus
Test: Antiviral activity against HCV pseudoparticle harboring HCV envelope protein E1 and E2 assessed as inhibition of pseudoparticle entry into human Huh7 cells at 1 uM measured after 3 days by Bright-Glo luciferase reporter gene assay relative to control
Assay type: functional, Hepacivirus hominis
Details: Huh-7, 72 h
Summary of the method: as §1

| SMILES | inhibition at 1 µM [%] |
| --- | --- |
| C=C[C@@H]1C2=CCOC(=O)C2=CO[C@H]1O[C@@H]1O[C@H](CO)[C@@H](N=[N+]=[N-])[C@H](O)[C@H]1O | 0.2 |
| C=C[C@@H]1C2=CCOC(=O)C2=CO[C@H]1O[C@@H]1O[C@H](CO)[C@H](F)[C@H](O)[C@H]1O | 0.7 |
| C=C[C@@H]1C2=CCOC(=O)C2=CO[C@H]1O[C@@H]1O[C@H](COC(=O)c2ccccc2)[C@H](SC(C)=O)[C@H](OC(=O)c2ccccc2)[C@H]1OC(=O)c1ccccc1 | 9.5 |
| C=C[C@@H]1C2=CCOC(=O)C2=CO[C@H]1O[C@@H]1O[C@H](CSC)[C@@H](O)[C@H](O)[C@H]1O | 14.9 |
| C=C[C@@H]1C2=CCOC(=O)C2=CO[C@H]1O[C@@H]1O[C@H](CO)[C@H](N=[N+]=[N-])[C@H](O)[C@H]1O | 11.7 |
| C=C[C@@H]1C2=CCOC(=O)C2=CO[C@H]1O[C@@H]1O[C@H](CSC(C)=O)[C@@H](OC(C)=O)[C@H](OC(C)=O)[C@H]1OC(C)=O | 30.4 |
| C=C[C@@H]1C2=CCOC(=O)C2=CO[C@H]1O[C@@H]1OC(COC(=O)c2ccccc2)=C[C@H](OC(=O)c2ccccc2)[C@H]1OC(=O)c1ccccc1 | 0.5 |
| C=C[C@@H]1C2=CCOC(=O)C2=CO[C@H]1O[C@@H]1O[C@H](CS)[C@@H](O)[C@H](O)[C@H]1O | 0.2 |
| C=C[C@@H]1C2=CCOC(=O)C2=CO[C@H]1O[C@@H]1O[C@H](COC(=O)c2ccccc2)[C@@H](OS(C)(=O)=O)[C@H](OC(=O)c2ccccc2)[C@H]1OC(=O)c1ccccc1 | 38.2 |

Tested on: Hepatitis C virus
Test: Antiviral activity against HCV pseudoparticle harboring HCV envelope protein E1 and E2 assessed as inhibition of pseudoparticle entry into human Huh7 cells measured after 3 days by Bright-Glo luciferase reporter gene assay
Assay type: functional
Details: Hepacivirus hominis

| SMILES | inhibition |
| --- | --- |
| C=C[C@@H]1C2=CCOC(=O)C2=CO[C@H]1O[C@@H]1OC(COC(=O)c2ccccc2)=C[C@H](OC(=O)c2ccccc2)[C@H]1OC(=O)c1ccccc1 | Dose-dependent effect |
| C=C[C@@H]1C2=CCOC(=O)C2=CO[C@H]1O[C@@H]1O[C@H](COC(=O)c2ccccc2)[C@@H](OS(C)(=O)=O)[C@H](OC(=O)c2ccccc2)[C@H]1OC(=O)c1ccccc1 | Dose-dependent effect |
